Reference: ChEMBL document CHEMBL4002597, “Exploration of novel piperazine or piperidine constructed non-covalent peptidyl derivatives as proteasome inhibitors” (Eur J Med Chem, 2017)
pIC50: −log10 of the molar value. Calls of active or inactive are those of the source. The rule behind the calls is not given here.

How the values were obtained:
[1] = biological target: T1, Proteasome Macropain subunit MB1 (Homo sapiens, UniProt P28074); experiment: Inhibition of chymotrypsin-like activity of human 20S proteasome pretreated for 15 mins followed by Suc-Leu-Leu-Val-Tyr-AMC substrate addition by fluorescence assay
T1 sequence (P28074 whole entry): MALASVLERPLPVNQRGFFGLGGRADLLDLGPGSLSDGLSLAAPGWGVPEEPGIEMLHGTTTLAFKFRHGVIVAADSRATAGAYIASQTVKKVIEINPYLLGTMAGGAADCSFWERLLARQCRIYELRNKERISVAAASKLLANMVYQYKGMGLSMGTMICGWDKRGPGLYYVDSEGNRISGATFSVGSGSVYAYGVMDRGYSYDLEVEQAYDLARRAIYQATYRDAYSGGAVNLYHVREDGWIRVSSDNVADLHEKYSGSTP
How it was run: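 Purified human proteasome (25 μg/mL) in 100 mM Tris-HCl pH 8.0 preincubated with compound 15 min, then Suc-Leu-Leu-Val-Tyr-AMC (50 μM) added; 50 μL reaction. AMC release followed as fluorescence increase at ex 355/em 460 nm. IC50 from sigmoidal variable-slope fit.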

RPMI-8226 = experiment: Cytotoxicity against human RPMI8226 cells measured after 72 hrs by MTS assay; assay type: functional, cell-based; settings: RPMI-8226, 72 h
How it was run: (§1)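 MM-1S seeded at 2 × 10⁴/well or RPMI 8226 at 0.5 × 10⁴/well, 100 μL, exposed to compound 72 h. MTS added (0.5 mg/mL final) for 2–4 h, absorbance read at 490 nm with 690 nm background subtraction. Inhibition = (A_control − A_sample)/A_control; IC50 from sigmoidal variable-slope nonlinear fit.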

MM1.S = experiment: Cytotoxicity against human MM1S cells measured after 72 hrs by MTS assay; assay type: functional, cell-based; how it was run: as §1
[2] = biological target: T2, Proteasome subunit beta type-5 (Mus musculus) (UniProt O55234); experiment: Inhibition of chymotrypsin-like activity of 20S proteasome in mouse blood at 2.5 uM pretreated for 40 mins followed by Suc-Leu-Leu-Val-Tyr-AMC substrate addition by fluorescence assay relative to control
T2 sequence (whole entry): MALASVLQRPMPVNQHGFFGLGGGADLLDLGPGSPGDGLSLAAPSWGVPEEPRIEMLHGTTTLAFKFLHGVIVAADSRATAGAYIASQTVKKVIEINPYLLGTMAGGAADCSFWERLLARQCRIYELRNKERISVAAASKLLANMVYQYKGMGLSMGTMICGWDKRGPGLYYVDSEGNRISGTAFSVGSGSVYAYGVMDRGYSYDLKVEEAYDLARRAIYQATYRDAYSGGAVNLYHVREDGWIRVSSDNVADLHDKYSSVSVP
How it was run: (§2)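 Normal mouse whole blood incubated with compound (1:50 volume ratio) 40 min, then pelleted. Cells lysed in 5 mM EDTA pH 8.0 at 4 °C 60 min, lysate protein by Bradford. 100 μg protein assayed in 20 mM HEPES pH 8.0, 0.5 mM EDTA, 0.05% SDS, 1% DMSO with 50 μM […]; fluorescence ex 355/em 460 nm.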

[3] = biological target: T2, Proteasome subunit beta type-5 (Mus musculus); experiment: Inhibition of chymotrypsin-like activity of 20S proteasome in mouse blood at 0.5 uM pretreated for 40 mins followed by Suc-Leu-Leu-Val-Tyr-AMC substrate addition by fluorescence assay; how it was run: as §2
[4] = Half-life in mouse plasma at 2 uM by LC-MS/MS analysis; assay type: ADME, cell-free
How it was run: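 Mouse plasma on sodium heparin. 10 mM DMSO stocks diluted to 0.02 mM in 0.05 M sodium phosphate with 0.5% BSA, then spiked into pre-warmed plasma to 2 µM final, duplicates (n=2), 37 °C water bath. Each time point quenched with acetonitrile; sonicated, shaken, centrifuged, supernatant diluted 1:1 in water, LC-MS/MS.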

Mus musculus = experiment: In vivo inhibition of chymotrypsin-like activity of 20S proteasome in blood cell of BALB/c mouse at 5 mg/kg, iv after 2 hrs using Suc-Leu-Leu-Val-Tyr-AMC substrate measured by fluorescence assay; assay type: functional
How it was run: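 BALB/c mice 6-8 weeks, 3 per group, single i.v. dose; positive control 5 mg/kg. Tail-vein blood taken at 1, 2 and 24 h into K2-EDTA tubes. Blood PBS-washed, cells lysed in 5 mM EDTA pH 8.0 for 60 min at 4 °C, clarified lysate assayed for chymotrypsin-like activity as in the in vitro assay.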

Compound	pIC50 [1]	pIC50 (RPMI-8226)	pIC50 (MM1.S)	other results
COc1ccc(NC(=O)C2CCN(C(=O)N[C@@H](CC(=O)NCC(C)(C)C)C(=O)N[C@@H](CCc3ccccc3)C(=O)NCc3ccccc3Cl)CC2)cc1	7.59			
CC(C)C[C@H](NC(=O)[C@H](CC(=O)NCC(C)(C)C)NC(=O)N1CCC(NC(=O)c2cnccn2)CC1)C(=O)NCc1ccccc1Cl	7.66			
CC(C)(C)CNC(=O)C[C@H](NC(=O)c1ccc(F)cc1)C(=O)N[C@@H](CCc1ccccc1)C(=O)NCc1ccccc1Cl				half-life at 2 µM [4]: 5.61 h
CC(C)(C)CNC(=O)C[C@H](NC(=O)N1CCC(C(=O)Nc2ccc(C(F)(F)F)cc2)CC1)C(=O)N[C@@H](CCc1ccccc1)C(=O)NCc1ccccc1Cl	6.72			
CC(C)(C)CNC(=O)C[C@H](NC(=O)N1CCC(NC(=O)c2cnccn2)CC1)C(=O)N[C@@H](Cc1ccccc1)C(=O)NCc1ccccc1Cl	7.39			
CC(C)C[C@H](NC(=O)[C@H](CC(=O)NCC(C)(C)C)NC(=O)N1CCC(C(=O)Nc2cnccn2)CC1)C(=O)NCc1ccccc1Cl	7.94			
CC(C)(C)CNC(=O)C[C@H](NC(=O)N1CCC(NC(=O)c2cnccn2)CC1)C(=O)N[C@@H](CCc1ccccc1)C(=O)NCc1ccc2c(c1)OCO2	8.00			
CC(C)(C)CNC(=O)C[C@H](NC(=O)N1CCC(C(=O)Nc2ccon2)CC1)C(=O)N[C@@H](CCc1ccccc1)C(=O)NCc1ccccc1Cl	8.15			
C[C@H](NC(=O)[C@H](CC(=O)NCC(C)(C)C)NC(=O)N1CCC(C(=O)Nc2cnccn2)CC1)C(=O)NCc1ccccc1Cl	7.71			
CC(C)(C)CNC(=O)C[C@H](NC(=O)C1CCN(C(=O)c2cnccn2)CC1)C(=O)N[C@@H](CCc1ccccc1)C(=O)NCc1ccccc1Cl	8.62	7.80	7.93	
C[C@H](NC(=O)[C@H](CC(=O)NCC(C)(C)C)NC(=O)N1CCC(NC(=O)c2cnccn2)CC1)C(=O)NCc1ccccc1Cl	7.88			
CC(C)(C)CNC(=O)C[C@H](NC(=O)C1CCN(C(=O)c2ccc(F)cc2)CC1)C(=O)N[C@@H](CCc1ccccc1)C(=O)NCc1ccccc1Cl	8.59	7.64	7.50	
CC(C)(C)CNC(=O)C[C@H](NC(=O)N1CCC(C(=O)Nc2cnccn2)CC1)C(=O)N[C@@H](Cc1ccccc1)C(=O)NCc1ccccc1Cl	7.74			
CC(C)(C)CNC(=O)C[C@H](NC(=O)N1CCC(C(=O)Nc2cnccn2)CC1)C(=O)N[C@@H](CCc1ccccc1)C(=O)NCc1ccc(F)cc1F	8.18			
CC(C)(C)CNC(=O)C[C@H](NC(=O)N1CCN(C(=O)c2ccc(F)cc2)CC1)C(=O)N[C@@H](CCc1ccccc1)C(=O)NCc1ccccc1Cl	8.42			
CC(C)(C)CNC(=O)C[C@H](NC(=O)N1CCC(C(=O)Nc2cnccn2)CC1)C(=O)N[C@@H](CCc1ccccc1)C(=O)NCc1ccc2c(c1)OCO2	8.54			
CC(C)C[C@H](NC(=O)[C@H](CCc1ccccc1)NC(=O)CN1CCOCC1)C(=O)N[C@@H](Cc1ccccc1)C(=O)N[C@@H](CC(C)C)C(=O)[C@@]1(C)CO1 [CARFILZOMIB]			8.82	inhibition [2]: Active; inhibition (Mus musculus): Active; inhibition [3]: Active
CC(C)(C)CNC(=O)C[C@H](NC(=O)N1CCC(NC(=O)c2cnccn2)CC1)C(=O)N[C@@H](CCc1ccccc1)C(=O)NCc1ccc(F)cc1F	7.97			

Now from value to molecule, other results behind:

pIC50 [1]	Compound	pIC50 (RPMI-8226)	pIC50 (MM1.S)	other results
9.00	CC(C)(C)CNC(=O)C[C@H](NC(=O)N1CCC(C(=O)Nc2ccccn2)CC1)C(=O)N[C@@H](CCc1ccccc1)C(=O)NCc1ccccc1Cl	8.42	8.37	
9.05	CC(C)(C)CNC(=O)C[C@H](NC(=O)N1CCC(C(=O)Nc2nccs2)CC1)C(=O)N[C@@H](CCc1ccccc1)C(=O)NCc1ccccc1Cl	7.99	8.14	inhibition [2]: Active; inhibition [3]: Active
8.92	CC(C)(C)CNC(=O)C[C@H](NC(=O)N1CCC(NC(=O)c2ccc(F)cc2)CC1)C(=O)N[C@@H](CCc1ccccc1)C(=O)NCc1ccccc1Cl	8.08	8.20	inhibition [2]: > 70%; inhibition in vivo at 5 mg/kg (Mus musculus): > 50%; half-life at 2 µM [4]: 11.2 h
8.82	CC(C)(C)CNC(=O)C[C@H](NC(=O)N1CCC(C(=O)Nc2ccc(F)cc2)CC1)C(=O)N[C@@H](CCc1ccccc1)C(=O)NCc1ccccc1Cl	7.86	7.90	inhibition [2]: Active; inhibition [3]: Active
8.96	CC(C)(C)CNC(=O)C[C@H](NC(=O)N1CCC(NC(=O)c2cnccn2)CC1)C(=O)N[C@@H](CCc1ccccc1)C(=O)NCc1ccccc1Cl	7.69	7.73	
9.22	CC(C)(C)CNC(=O)C[C@H](NC(=O)N1CCC(C(=O)Nc2cnccn2)CC1)C(=O)N[C@@H](CCc1ccccc1)C(=O)NCc1ccccc1Cl	7.77	7.80	inhibition [2]: > 70%
9.15	CC(C)(C)CNC(=O)C[C@H](NC(=O)N1CCC(C(=O)Nc2cccnc2)CC1)C(=O)N[C@@H](CCc1ccccc1)C(=O)NCc1ccccc1Cl	7.68	7.68	inhibition [2]: > 70%
9.00	CC(C)(C)CNC(=O)C[C@H](NC(=O)N1CCC(C(=O)NCc2nccs2)CC1)C(=O)N[C@@H](CCc1ccccc1)C(=O)NCc1ccccc1Cl	7.68	7.65	inhibition [2]: Active; inhibition [3]: Active
